Data published in ChEMBL document CHEMBL1147069, “Gambogic amide, a selective agonist for TrkA receptor that possesses robust neurotrophic activity, prevents neuronal cell death” (Proc Natl Acad Sci U S A, 2007).
Activity calls are given as the source filed them.

Experiments:
TrkB-stable [1] = test: Induction of MAPK signaling activation in TrkB-stable cells; assay type: cell-based
[2] = biological target: High affinity nerve growth factor receptor (Rattus norvegicus) (UniProt P35739); test: Induction of TrkA phosphorylation in rat hippocampal neurons at 0.5 uM after 30 mins; assay type: tissue-based; settings: Hippocampus
High affinity nerve growth factor receptor (Rattus norvegicus), sequence (P35739 whole entry): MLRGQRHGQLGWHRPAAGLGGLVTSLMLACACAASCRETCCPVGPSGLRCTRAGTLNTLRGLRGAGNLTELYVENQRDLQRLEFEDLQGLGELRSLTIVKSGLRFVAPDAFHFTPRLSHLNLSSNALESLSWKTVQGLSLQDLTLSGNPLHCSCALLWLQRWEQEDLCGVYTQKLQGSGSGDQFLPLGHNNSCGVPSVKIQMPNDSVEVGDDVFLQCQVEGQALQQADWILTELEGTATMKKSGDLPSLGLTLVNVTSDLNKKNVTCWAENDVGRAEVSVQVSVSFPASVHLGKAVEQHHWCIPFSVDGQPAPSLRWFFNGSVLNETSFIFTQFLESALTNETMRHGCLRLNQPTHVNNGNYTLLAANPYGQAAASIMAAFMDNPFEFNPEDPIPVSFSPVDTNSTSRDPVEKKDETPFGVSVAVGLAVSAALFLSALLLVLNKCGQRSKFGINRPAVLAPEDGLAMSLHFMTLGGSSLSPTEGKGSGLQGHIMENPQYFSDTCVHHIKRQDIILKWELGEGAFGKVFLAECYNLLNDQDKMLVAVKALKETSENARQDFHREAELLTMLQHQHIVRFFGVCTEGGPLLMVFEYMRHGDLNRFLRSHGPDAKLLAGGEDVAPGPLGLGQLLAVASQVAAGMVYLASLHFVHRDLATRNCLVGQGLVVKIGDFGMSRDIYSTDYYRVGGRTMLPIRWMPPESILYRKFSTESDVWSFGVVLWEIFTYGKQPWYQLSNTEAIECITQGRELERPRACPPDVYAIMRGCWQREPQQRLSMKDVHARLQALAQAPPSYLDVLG
In short: (§1)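 Primary hippocampal neurons were treated with 0.5 μM compounds for 30 min; lysates were immunoblotted with anti-phospho-Trk Y490 antibody. Repeated more than three times.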

SN56 = test: Suppression of staurosporine-initiated apoptosis in mouse SN56 cells at 0.5 uM; assay type: functional, cell-based
In short: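 Murine SN56 basal forebrain cells and their rat-TrkA stably transfected line T17 (DMEM, 1 mM pyruvate, 10% FBS; T17 with 300 μg/ml G418). Cells were preincubated with 0.5 μM compound, then given 1 μM staurosporine for 9 h. Apoptosis was read with the caspase-3-activated dye MR(DEVD)2 (10 μM, last hour) plus Hoechst counterstain after fixation. Three independent experiments, mean ± SD.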

TrkB-stable [3] = test: Induction of PI3K signaling activation in TrkB-stable cells; assay type: cell-based
PC-12 [4] = test: Induction of neurite outgrowth in rat PC12 cells at 0.5 uM after 5 days; assay type: functional, cell-based
In short: (§2)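 PC12 cells were seeded at 1 × 10^4 per well on poly-L-lysine and grown 24 h, then treated with compounds (0.5 μM, or 10–50 nM in dose series) or NGF for 5 days, with medium replenished every other day. Neurites were counted as processes longer than two cell bodies. Three independent experiments.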

[5] = Suppression of staurosporine-initiated apoptosis in mouse T17 cells at 0.5 uM
T17 [6] = test: […] in staurosporine-initiated apoptosis in mouse T17 cells at 0.5 uM
T17 [7] = test: Induction of MAPK phosphorylation in mouse T17 cells
[8] = biological target: High affinity nerve growth factor receptor (Rattus norvegicus) (UniProt P35739); test: Induction of Akt phosphorylation in rat primary hippocampal neurons; assay type: tissue-based; settings: Hippocampus
In short: (§3)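 Hippocampal neurons were given 0.5 μM compound for 5–180 min (time course), or a dose range for 30 min, with 50 ng/ml NGF for comparison. Akt phosphorylation was detected by immunoblotting with phospho-Akt (473/308) antibodies.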

[9] = biological target: High affinity nerve growth factor receptor (Homo sapiens) (UniProt P04629); test: Binding affinity to recombinant GST-TrkA
High affinity nerve growth factor receptor (Homo sapiens), sequence (P04629 33-796 limits assumed): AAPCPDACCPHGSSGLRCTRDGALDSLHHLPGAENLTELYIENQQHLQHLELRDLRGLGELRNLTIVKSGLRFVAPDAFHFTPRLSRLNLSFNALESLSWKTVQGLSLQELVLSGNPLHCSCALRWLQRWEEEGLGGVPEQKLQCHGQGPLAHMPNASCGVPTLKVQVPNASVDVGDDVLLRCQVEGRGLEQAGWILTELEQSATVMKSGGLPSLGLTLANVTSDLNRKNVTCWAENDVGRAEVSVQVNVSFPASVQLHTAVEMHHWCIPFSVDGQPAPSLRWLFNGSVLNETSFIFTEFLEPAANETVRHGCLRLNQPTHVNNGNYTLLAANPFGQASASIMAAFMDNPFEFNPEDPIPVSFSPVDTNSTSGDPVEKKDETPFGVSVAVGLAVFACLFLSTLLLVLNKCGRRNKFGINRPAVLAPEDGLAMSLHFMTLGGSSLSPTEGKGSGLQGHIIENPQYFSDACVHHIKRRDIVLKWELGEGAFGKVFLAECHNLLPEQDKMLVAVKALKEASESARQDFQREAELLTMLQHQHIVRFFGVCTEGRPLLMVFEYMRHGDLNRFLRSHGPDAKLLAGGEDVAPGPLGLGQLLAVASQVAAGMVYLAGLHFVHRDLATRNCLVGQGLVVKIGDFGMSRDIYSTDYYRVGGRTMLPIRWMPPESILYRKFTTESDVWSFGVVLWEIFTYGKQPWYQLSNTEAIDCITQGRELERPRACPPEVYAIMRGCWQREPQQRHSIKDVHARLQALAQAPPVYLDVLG
In short: (§4)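 Recombinant GST-TrkA, GST-TrkB or GST-TrkC proteins tested in an in vitro binding assay with the compounds; experiments were repeated more than three times.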

Rattus norvegicus [10] = test: Neuroprotective effect in rat MCAO model assessed as decrease in cerebral blood flow at 2 mg/kg within 5 mins; assay type: functional, Brain; parameters: scale not given: the % may be the effect or the level left
In short: (§5)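 Adult male rats underwent 2 h transient MCAO; vehicle or 2 mg/kg was given 5 min before reperfusion onset. Relative cerebral blood flow over ipsilateral parietal cortex was measured by laser-Doppler flowmetry versus preischemic levels. Values are mean ± SD, compared by Student's t test.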

[11] = biological target: Mitogen-activated protein kinase 3 (Homo sapiens) (UniProt P27361); test: Induction of ERK1 phosphorylation
Mitogen-activated protein kinase 3 (Homo sapiens), sequence (P27361 whole entry): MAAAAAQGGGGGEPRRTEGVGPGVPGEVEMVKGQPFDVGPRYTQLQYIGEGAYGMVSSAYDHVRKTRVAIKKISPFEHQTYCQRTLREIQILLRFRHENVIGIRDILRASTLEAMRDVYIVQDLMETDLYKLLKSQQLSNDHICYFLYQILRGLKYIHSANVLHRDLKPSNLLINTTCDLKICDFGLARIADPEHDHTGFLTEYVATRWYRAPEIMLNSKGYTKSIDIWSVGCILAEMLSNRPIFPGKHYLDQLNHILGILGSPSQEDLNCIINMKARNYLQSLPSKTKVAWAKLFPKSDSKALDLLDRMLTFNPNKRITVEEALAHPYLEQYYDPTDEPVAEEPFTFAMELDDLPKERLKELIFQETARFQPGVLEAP

[12] = biological target: NT-3 growth factor receptor (Homo sapiens) (UniProt Q16288); test: Binding affinity to recombinant GST-TrkC; in short: as §4
NT-3 growth factor receptor (Homo sapiens), sequence (Q16288 32-839 limits assumed): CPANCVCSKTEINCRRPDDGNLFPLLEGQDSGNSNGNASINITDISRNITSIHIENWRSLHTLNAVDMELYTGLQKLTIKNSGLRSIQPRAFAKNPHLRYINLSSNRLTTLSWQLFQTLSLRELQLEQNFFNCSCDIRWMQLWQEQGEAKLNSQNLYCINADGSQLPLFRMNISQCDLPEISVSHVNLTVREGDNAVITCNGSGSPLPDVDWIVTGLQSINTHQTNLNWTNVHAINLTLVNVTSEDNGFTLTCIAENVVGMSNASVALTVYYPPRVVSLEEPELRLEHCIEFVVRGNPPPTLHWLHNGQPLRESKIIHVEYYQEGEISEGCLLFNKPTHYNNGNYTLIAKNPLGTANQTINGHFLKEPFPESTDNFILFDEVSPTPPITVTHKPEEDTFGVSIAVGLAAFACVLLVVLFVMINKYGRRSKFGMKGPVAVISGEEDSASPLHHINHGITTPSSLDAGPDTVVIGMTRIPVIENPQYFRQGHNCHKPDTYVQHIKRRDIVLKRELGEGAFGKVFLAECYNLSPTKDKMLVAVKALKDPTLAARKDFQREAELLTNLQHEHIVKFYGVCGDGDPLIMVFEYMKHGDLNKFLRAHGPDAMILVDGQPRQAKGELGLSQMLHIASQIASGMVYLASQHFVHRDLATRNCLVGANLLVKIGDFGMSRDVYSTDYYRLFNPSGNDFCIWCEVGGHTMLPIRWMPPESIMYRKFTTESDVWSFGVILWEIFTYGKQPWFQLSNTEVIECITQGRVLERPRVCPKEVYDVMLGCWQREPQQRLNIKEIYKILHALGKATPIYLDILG

[13] = biological target: BDNF/NT-3 growth factors receptor (Homo sapiens) (UniProt Q16620); test: Binding affinity to recombinant GST-TrkB; in short: as §4
BDNF/NT-3 growth factors receptor (Homo sapiens), sequence (Q16620 32-822 limits assumed): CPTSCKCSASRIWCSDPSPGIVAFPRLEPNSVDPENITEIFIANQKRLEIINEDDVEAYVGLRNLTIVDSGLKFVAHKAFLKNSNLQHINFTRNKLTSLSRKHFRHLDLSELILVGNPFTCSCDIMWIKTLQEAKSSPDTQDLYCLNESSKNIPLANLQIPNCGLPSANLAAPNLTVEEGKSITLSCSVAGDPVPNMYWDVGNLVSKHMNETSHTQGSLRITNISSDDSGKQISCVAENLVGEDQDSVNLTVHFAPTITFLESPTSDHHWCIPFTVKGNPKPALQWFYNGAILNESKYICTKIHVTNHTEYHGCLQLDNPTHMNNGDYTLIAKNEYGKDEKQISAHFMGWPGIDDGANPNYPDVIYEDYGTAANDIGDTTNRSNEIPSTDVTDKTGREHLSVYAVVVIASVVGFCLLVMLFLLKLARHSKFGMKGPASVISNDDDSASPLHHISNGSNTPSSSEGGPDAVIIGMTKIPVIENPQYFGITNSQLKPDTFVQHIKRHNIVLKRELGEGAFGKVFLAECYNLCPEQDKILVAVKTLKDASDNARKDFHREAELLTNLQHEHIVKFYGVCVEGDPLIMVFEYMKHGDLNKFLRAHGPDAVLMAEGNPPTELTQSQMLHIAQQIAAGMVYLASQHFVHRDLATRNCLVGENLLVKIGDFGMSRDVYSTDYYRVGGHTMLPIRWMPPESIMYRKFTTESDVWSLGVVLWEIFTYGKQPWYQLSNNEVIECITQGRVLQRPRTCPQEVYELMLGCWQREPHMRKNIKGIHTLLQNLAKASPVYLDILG

Rattus norvegicus [14] = test: Neuroprotective effect in rat MCAO model assessed as increase in cerebral blood flow at 2 mg/kg after 120 mins of filament withdrawal; assay type: functional, Brain; in short: as §5
[15] = biological target: High affinity nerve growth factor receptor (Homo sapiens) (UniProt P04629); test: Stimulation of TrkA dimerization co-transfected in HEK293 cells at 0.5 uM after 30 mins by immunoblotting analysis in presence of green fluorescent protein; assay type: cell-based
In short: (§6)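 HEK293 cells were cotransfected with GFP-TrkA plus HA-TrkA or HA-TrkB, then treated with 0.5 μM compound for 30 min. GFP-TrkA was immunoprecipitated with anti-GFP and coprecipitated receptor detected by anti-HA immunoblot.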

Hippocampal neurone [16] = test: Neuroprotective effect in glutamate-induced cell death in rat hippocampal neurons after 30 mins; assay type: functional, tissue-based; settings: Hippocampus
In short: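 Primary hippocampal neurons were pretreated with compounds for 30 min, then exposed to 50 μM glutamate for 16 h. Apoptosis was quantified with the MR(DEVD)2 caspase-3 dye; NGF served as positive control. Three independent experiments, mean ± SD.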

[17] = biological target: Mitogen-activated protein kinase 1 (Homo sapiens) (UniProt P28482); test: Induction of ERK2 phosphorylation
Mitogen-activated protein kinase 1 (Homo sapiens), sequence (P28482 whole entry): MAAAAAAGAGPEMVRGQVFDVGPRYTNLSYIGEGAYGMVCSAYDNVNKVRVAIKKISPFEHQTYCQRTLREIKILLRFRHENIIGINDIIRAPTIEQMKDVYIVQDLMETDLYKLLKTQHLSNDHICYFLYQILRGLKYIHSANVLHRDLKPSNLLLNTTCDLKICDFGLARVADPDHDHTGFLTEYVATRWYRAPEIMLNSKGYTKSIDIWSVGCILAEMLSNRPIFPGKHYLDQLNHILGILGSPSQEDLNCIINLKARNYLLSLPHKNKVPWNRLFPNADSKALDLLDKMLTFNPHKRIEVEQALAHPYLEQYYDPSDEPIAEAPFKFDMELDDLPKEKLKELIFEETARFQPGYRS

[18] = biological target: NT-3 growth factor receptor (Homo sapiens) (UniProt Q16288); test: Induction of TrkC tyrosine phosphorylation in transfected HEK293 cells; assay type: cell-based
[19] = biological target: Tumor necrosis factor receptor superfamily member 16 (Homo sapiens) (UniProt P08138); test: Binding affinity to p75NTR
Tumor necrosis factor receptor superfamily member 16 (Homo sapiens), sequence (P08138 whole entry): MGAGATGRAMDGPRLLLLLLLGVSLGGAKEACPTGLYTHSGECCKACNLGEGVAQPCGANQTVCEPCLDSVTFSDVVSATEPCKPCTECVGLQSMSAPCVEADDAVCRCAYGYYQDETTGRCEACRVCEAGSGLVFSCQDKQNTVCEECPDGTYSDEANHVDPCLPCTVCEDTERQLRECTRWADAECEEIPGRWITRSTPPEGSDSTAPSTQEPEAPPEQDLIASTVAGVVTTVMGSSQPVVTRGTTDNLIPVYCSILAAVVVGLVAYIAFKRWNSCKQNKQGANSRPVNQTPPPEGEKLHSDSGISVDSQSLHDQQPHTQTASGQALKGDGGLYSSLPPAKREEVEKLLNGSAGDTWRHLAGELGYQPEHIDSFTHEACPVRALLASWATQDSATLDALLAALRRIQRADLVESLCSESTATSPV

[20] = biological target: High affinity nerve growth factor receptor (Homo sapiens) (UniProt P04629); test: Induction of TrkA tyrosine phosphorylation in transfected HEK293 cells; assay type: cell-based
[21] = biological target: RAC-alpha serine/threonine-protein kinase (Mus musculus) (UniProt P31750); test: Induction of Akt phosphorylation in mouse T17 cells
RAC-alpha serine/threonine-protein kinase (Mus musculus), sequence (P31750 whole entry, looked up): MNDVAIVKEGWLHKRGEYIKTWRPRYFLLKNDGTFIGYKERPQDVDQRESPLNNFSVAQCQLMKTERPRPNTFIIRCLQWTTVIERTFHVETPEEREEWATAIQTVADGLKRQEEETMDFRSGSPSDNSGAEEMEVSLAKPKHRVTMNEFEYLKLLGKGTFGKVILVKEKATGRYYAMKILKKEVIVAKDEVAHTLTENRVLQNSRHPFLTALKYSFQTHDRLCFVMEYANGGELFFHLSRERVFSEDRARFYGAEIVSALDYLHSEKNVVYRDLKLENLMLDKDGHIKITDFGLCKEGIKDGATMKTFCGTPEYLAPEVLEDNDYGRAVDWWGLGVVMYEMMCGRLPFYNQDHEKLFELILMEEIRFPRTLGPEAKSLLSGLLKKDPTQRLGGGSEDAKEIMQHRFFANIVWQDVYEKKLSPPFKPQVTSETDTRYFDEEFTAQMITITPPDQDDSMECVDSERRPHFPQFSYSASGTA

[22] = biological target: BDNF/NT-3 growth factors receptor (Homo sapiens) (UniProt Q16620); test: Binding affinity to TrkB
Rattus norvegicus [23] = species: Rattus norvegicus; test: Induction of TrkA Y751 tyrosine phosphorylation in rat hippocampal neurons at 0.5 uM after 30 mins by immunoblotting staining; assay type: tissue-based; settings: Hippocampus
PC-12 [24] = test: Induction of neurite outgrowth in rat PC12 cells; assay type: functional, cell-based; in short: as §2
Rattus norvegicus [25] = species: Rattus norvegicus; test: Reversal of TrkA Y490 phosphorylation in rat hippocampal neurons at 0.5 uM after 30 mins in presence of K252a; assay type: tissue-based; settings: Hippocampus
[26] = biological target: High affinity nerve growth factor receptor (Homo sapiens) (UniProt P04629); test: Binding affinity to TrkA kinase
In short: (§7)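 GFP-tagged TrkA (wild-type or kinase-dead) expressed in transfected HEK293 cells; lysates bound to gambogic amide immobilised on Affi-Gel 102 through an amide bond. For Kd, TrkA-loaded beads were competed with increasing free compound. After extensive washing, bead-bound protein was immunoblotted with anti-GFP and quantitated densitometrically.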

[27] = biological target: High affinity nerve growth factor receptor (Rattus norvegicus) (UniProt P35739); test: Induction of TrkA tyrosine phosphorylation in rat hippocampal neurons at 0.5 uM after 30 mins by immunoblotting staining; assay type: tissue-based; settings: Hippocampus; in short: as §1
[28] = biological target: High affinity nerve growth factor receptor (Rattus norvegicus) (UniProt P35739); test: Induction of Akt phosphorylation in rat primary hippocampal neurons after 30 mins; assay type: tissue-based; settings: Hippocampus; in short: as §3
[29] = biological target: High affinity nerve growth factor receptor (Homo sapiens) (UniProt P04629); test: Binding affinity to TrkA; in short: as §7
Hippocampal neurone [30] = test: Neuroprotective effect in oxygen-glucose deprivation triggered cell death in rat hippocampal neurons after 30 mins; assay type: functional, tissue-based; settings: Hippocampus
In short: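 Primary hippocampal neurons were pretreated with compounds or NGF 30 min before oxygen–glucose deprivation; apoptosis was assayed 3 h later, including a dose titration. Three independent experiments, mean ± SD.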

Mus musculus [31] = test: Neuroprotective effect on C57BL/6 mouse hippocampal CA1 region assessed as decrease in kainic acid-induced neuronal cell death at 2 mg/kg, sc after 5 days; assay type: functional; parameters: scale not given: the % may be the effect or the level left; settings: route subcutaneous
In short: (§8)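 C57BL/6 mice were given 2 mg/kg s.c., followed by 25 mg/kg kainic acid. After 5 days, mice were perfused and 5 μm brain sections cut. Hippocampal apoptosis was quantified by TUNEL with DAPI counterstain.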

[32] = biological target: Epidermal growth factor receptor (Homo sapiens) (UniProt P00533); test: Binding affinity to EGFR
HEK293 = test: Stimulation of TrkA and TrkB dimerization co-transfected in HEK293 cells at 0.5 uM after 30 mins by immunoblotting analysis; assay type: cell-based; in short: as §6
PC-12 [33] = test: Blockade of induction of neurite outgrowth in rat PC12 cells in presence of K252a; assay type: functional, cell-based
Mus musculus [34] = test: Neuroprotective effect on C57BL/6 mouse hippocampal CA3 region assessed as decrease in kainic acid-induced neuronal cell death at 2 mg/kg, sc after 5 days; assay type: functional; parameters: scale not given: the % may be the effect or the level left; settings: route subcutaneous; in short: as §8
[35] = biological target: NT-3 growth factor receptor (Homo sapiens) (UniProt Q16288); test: Binding affinity to TrkC
[36] = biological target: High affinity nerve growth factor receptor (Rattus norvegicus) (UniProt P35739); test: Induction of Akt phosphorylation in rat primary hippocampal neurons at 0.5 uM; settings: Hippocampus, TDE = time-dependent effect; in short: as §3
[37] = biological target: Mitogen-activated protein kinase 3 (Mus musculus) (UniProt Q63844); test: Induction of ERK1 phosphorylation in mouse T17 cells
[38] = biological target: Mitogen-activated protein kinase 1 (Mus musculus) (UniProt P63085); test: Induction of ERK2 phosphorylation in mouse T17 cells
[39] = biological target: Receptor tyrosine-protein kinase erbB-3 (Homo sapiens) (UniProt P21860); test: Binding affinity to ErbB3
[40] = biological target: High affinity nerve growth factor receptor (Rattus norvegicus) (UniProt P35739); test: Reversal of TrkA phosphorylation in rat hippocampal neurons at 0.5 uM after 30 mins in presence of K252a; assay type: tissue-based; settings: Hippocampus
Rattus norvegicus [41] = species: Rattus norvegicus; test: Reversal of TrkA Y751 phosphorylation in rat hippocampal neurons at 0.5 uM after 30 mins in presence of K252a; assay type: tissue-based; settings: Hippocampus
[42] = biological target: BDNF/NT-3 growth factors receptor (Homo sapiens) (UniProt Q16620); test: Induction of TrkB tyrosine phosphorylation in transfected HEK293 cells; assay type: cell-based

CC(=O)Oc1c2c(c(CC=C(C)C)c3c1C(=O)C1=C[C@@H]4CC5C(C)(C)O[C@@](C/C=C(\C)C(=O)O)(C4=O)[C@@]15O3)O[C@](C)(CCC=C(C)C)C=C2
inactive: Activity [2]
active: Activity (TrkB-stable [1]) | Activity (SN56) | Activity (TrkB-stable [3])

CC(C)=CCC[C@]1(C)C=Cc2c(O)c3c(c(CC=C(C)C)c2O1)O[C@]12C(=C[C@@H]4CC1C(C)(C)O[C@@]2(C/C=C(/C)C(=O)O)C4O)C3=O (some centres undefined)
200 nM: EC50 [5]
active: Activity (TrkB-stable [1]) | Activity (PC-12 [4]) | Activity (SN56) | Activity (TrkB-stable [3])
inactive: Activity [2]

CC(C)CCC[C@]1(C)C=Cc2c(O)c3c(c(CCC(C)C)c2O1)O[C@]12C(C[C@@H]4CC1C(C)(C)O[C@@]2(CCC(C)C(=O)O)C4O)C3=O (some centres undefined)
active: Activity (T17 [6]) | Activity [8] | Activity (TrkB-stable [1]) | Activity (SN56) | Activity (TrkB-stable [3])
inactive: Activity (T17 [7]) | Activity [2]

CC(C)=CCC[C@]1(C)C=Cc2c(O)c3c(c(CC=C(C)C)c2O1)O[C@]12C(=C[C@@H]4C[C@H]1C(C)(C)O[C@@]2(C/C=C(/C)C(=O)O)C4=O)C3=O [GAMBOGIC ACID]
24.41%: Activity (Rattus norvegicus [10])
85.83%: Activity (Rattus norvegicus [14])
active: Activity [9] | Activity [8] | Activity [11] | Activity (Hippocampal neurone [16]) | Activity [17] | Activity (SN56)
20 nM: EC50 [5]
inactive: Activity (T17 [7]) | Activity [12] | Activity (PC-12 [4]) | Activity [13] | Activity [15] | Activity [2]

COC(=O)/C(C)=C\C[C@@]12OC(C)(C)C3C[C@@H](C=C4C(=O)c5c(OC)c6c(c(CC=C(C)C)c5O[C@]431)O[C@](C)(CCC=C(C)C)C=C6)C2=O
120 nM: EC50 [5]
active: Activity (TrkB-stable [1]) | Activity (SN56) | Activity (TrkB-stable [3])
inactive: Activity (PC-12 [4]) | Activity [2]

CC(C)=CCC[C@]1(C)C=Cc2c(O)c3c(c(CC=C(C)C)c2O1)O[C@]12C(=C[C@@H]4CC1C(C)(C)O[C@@]2(C/C=C(/C)C(N)=O)C4=O)C3=O [GAMBOGIC AMIDE]
5 nM: EC50 [5]
6.3%: Activity (Mus musculus [31])
active: Activity [18] | Activity [20] | Activity [21] | Activity [11] | Activity (Rattus norvegicus [23]) | Activity (TrkB-stable [1]) | Activity (PC-12 [4]) | Activity (PC-12 [24]) Dose-dependent effect | Activity (Rattus norvegicus [25]) | Activity [26] | Activity [27] | Activity [28] Dose-dependent effect | Activity [29] | Activity (Hippocampal neurone [30]) Dose-dependent effect | Activity (PC-12 [33]) | Activity [15] | Activity (Hippocampal neurone [16]) | Activity [36] tde | Activity [37] | Activity [38] | Activity [17] | Activity [2] | Activity [40] | Activity (SN56) | Activity (Rattus norvegicus [41]) | Activity [42] | Activity (TrkB-stable [3])
inactive: Activity [19] | Activity [22] | Activity [32] | Activity (HEK293) | Activity [35] | Activity [39]
1.8%: Activity (Mus musculus [34])

CC(C)=CCC[C@]1(C)C=Cc2c(O)c3c(c(CC=C(C)C)c2O1)O[C@]12C(C[C@@H]4CC1C(C)(C)O[C@@]2(C/C=C(/C)C(=O)O)C4O)C3=O (some centres undefined)
inactive: Activity (T17 [7]) | Activity [2]
active: Activity (TrkB-stable [1]) | Activity (SN56) | Activity (TrkB-stable [3])
